# According to ChEMBL document CHEMBL1147105, “In vitro and in vivo activities of PD 0305970 and PD 0326448, new bacterial gyrase/topoisomerase inhibitors with potent antibacterial activities versus multidrug-resistant gram-positive and fastidious organism groups” (2007):
# How the values were obtained:
# [1] = tested on: Staphylococcus saprophyticus; assay: Antibacterial activity against Staphylococcus saprophyticus; assay type: functional
# Summary of the method: (§1)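 Broth microdilution MIC following CLSI guidelines, in cation-adjusted Mueller-Hinton broth, incubated at 35°C. Recent clinical isolates and reference strains, with identity confirmed by automated and standard microbiological methods. Results reported as MIC range, MIC50 and MIC90.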
# Citrobacter freundii = assay: Antibacterial activity against Citrobacter freundii; assay type: functional; summary of the method: as §1
# Streptococcus viridans = assay: Antibacterial activity against Streptococcus viridans; assay type: functional
# Summary of the method: (§2)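 Broth microdilution MIC following CLSI guidelines, in cation-adjusted Mueller-Hinton broth with 3% lysed horse blood. Plates incubated at 35°C. Clinical isolates and reference strains, with identity confirmed by standard microbiological methods.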
# Actinomyces sp. = assay: Antibacterial activity against Actinomyces sp.; assay type: functional
# Shigella flexneri = assay: Antibacterial activity against Shigella flexneri; assay type: functional; summary of the method: as §1
# Burkholderia cepacia = assay: Antibacterial activity against Burkholderia cepacia; assay type: functional; summary of the method: as §1
# Hoylesella oralis = assay: Antibacterial activity against Prevotella oralis; assay type: functional
# Summary of the method: (§3)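 Anaerobic broth microdilution MIC following CLSI guidelines, in supplemented Brucella broth. Run in an anaerobe chamber under 5% CO2, 5% H2 and 90% N2 at 35°C, and read after 48 h. Reported as MIC range, MIC50 and MIC90.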
# [2] = tested on: Peptoniphilus asaccharolyticus; assay: Antibacterial activity against Peptostreptococcus asaccharolyticus; assay type: functional; summary of the method: as §3
# Clostridioides difficile = assay: Antibacterial activity against Clostridium difficile; assay type: functional; summary of the method: as §3
# Anaerococcus prevotii = assay: Antibacterial activity against Peptostreptococcus prevotii; assay type: functional; summary of the method: as §3
# Shigella dysenteriae = assay: Antibacterial activity against Shigella dysenteriae; assay type: functional
# Moraxella catarrhalis [3] = assay: Antibacterial activity against beta-lactamase positive Moraxella catarrhalis; assay type: functional
# Alloiococcus otitis = assay: Antibacterial activity against Alloiococcus otitidis; assay type: functional
# Summary of the method: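 MIC by broth microdilution following CLSI guidelines, in cation-adjusted Mueller-Hinton broth with 3% lysed horse blood. Incubated at 35°C and read after 48 h. Reported as MIC range, MIC50 and MIC90.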
# [4] = tested on: Bacteroides thetaiotaomicron; assay: Antibacterial activity against Bacteroides thetaiotaomicron; assay type: functional; summary of the method: as §3
# Staphylococcus aureus = assay: Antibacterial activity against oxacillin-susceptible Staphylococcus aureus; assay type: functional
# Summary of the method: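 MIC by CLSI broth microdilution for nonfastidious organisms, in cation-adjusted Mueller-Hinton broth incubated at 35°C.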
# Klebsiella oxytoca = assay: Antibacterial activity against Klebsiella oxytoca; assay type: functional; summary of the method: as §1
# Staphylococcus warneri = assay: Antibacterial activity against Staphylococcus warneri; assay type: functional; summary of the method: as §1
# Enterococcus faecium = assay: Antibacterial activity against Enterococcus faecium; assay type: functional
# Summary of the method: (§4)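 Broth microdilution MIC per CLSI guidelines, incubated at 35°C. Cation-adjusted Mueller-Hinton broth for nonfastidious organisms and staphylococci. Streptococci tested in the same broth with 3% lysed horse blood. Anaerobes tested in supplemented Brucella broth inside an anaerobe chamber (5% CO2, 5% H2, 90% N2), read after 48 h. Strains were mainly recent clinical isolates with confirmed identity.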
# Bacteroides fragilis = assay: Antibacterial activity against Bacteroides fragilis; assay type: functional; summary of the method: as §3
# Enterococcus faecalis [5] = assay: Antibacterial activity against Enterococcus faecalis; assay type: functional; summary of the method: as §4
# Streptococcus sanguinis = assay: Antibacterial activity against Streptococcus sanguis; assay type: functional; summary of the method: as §2
# Fusobacterium nucleatum = assay: Antibacterial activity against Fusobacterium nucleatum; assay type: functional; summary of the method: as §3
# Enterococcus faecalis [6] = assay: Antibacterial activity against VanB-resistant Enterococcus faecalis; assay type: functional; summary of the method: as §4
# Enterococcus gallinarum = assay: Antibacterial activity against Enterococcus gallinarum; assay type: functional
# [7] = tested on: Staphylococcus haemolyticus; assay: Antibacterial activity against Staphylococcus haemolyticus; assay type: functional
# Summary of the method: (§5)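 Broth microdilution MIC following CLSI guidelines, in cation-adjusted Mueller-Hinton broth containing 3% lysed horse blood, incubated at 35°C. Clinical isolates with identity confirmed. Reported as MIC range, MIC50 and MIC90.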
# [8] = tested on: Fusobacterium necrophorum; assay: Antibacterial activity against Fusobacterium necrophorum; assay type: functional; summary of the method: as §3
# Cutibacterium acnes = assay: Antibacterial activity against Propionibacterium acnes; assay type: functional
# Listeria monocytogenes = assay: Antibacterial activity against Listeria monocytogenes; assay type: functional; summary of the method: as §5
# Streptococcus agalactiae = assay: Antibacterial activity against Streptococcus agalactiae; assay type: functional; summary of the method: as §5
# Corynebacterium jeikeium = assay: Antibacterial activity against Corynebacterium jeikeium; assay type: functional; summary of the method: as §5
# [9] = tested on: Enterococcus casseliflavus; assay: Antibacterial activity against Enterococcus casseliflavus; assay type: functional
# Salmonella enteritidis = assay: Antibacterial activity against Salmonella enterica serovar Enteritidis; assay type: functional, Salmonella enterica subsp. enterica serovar Enteritidis; summary of the method: as §1
# Moraxella catarrhalis [10] = assay: Antibacterial activity against beta-lactamase negative Moraxella catarrhalis; assay type: functional
# Bacteroides ovatus = assay: Antibacterial activity against Bacteroides ovatus; assay type: functional; summary of the method: as §3
# Prevotella bivia = assay: Antibacterial activity against Prevotella bivia; assay type: functional; summary of the method: as §3
smiles,measurement,setting,value
COc1c(N2CCNC(C)C2)c(F)cc2c(=O)c(C(=O)O)cn(C3CC3)c12 (centres undefined) [GATIFLOXACIN],MIC50,[1],0.25 mg/L
same,MIC90,[1],0.25 mg/L
same,MIC50,Citrobacter freundii,0.25 mg/L
same,MIC90,Citrobacter freundii,16 mg/L
same,MIC50,Streptococcus viridans,0.5 mg/L
same,MIC90,Streptococcus viridans,0.5 mg/L
same,MIC,Actinomyces sp.,0.125 mg/L
same,MIC50,Shigella flexneri,0.03 mg/L
same,MIC90,Shigella flexneri,0.06 mg/L
same,MIC50,Burkholderia cepacia,4 mg/L
same,MIC90,Burkholderia cepacia,16 mg/L
same,MIC50,Hoylesella oralis,0.25 mg/L
same,MIC90,Hoylesella oralis,0.5 mg/L
same,MIC,[2],0.06 mg/L
same,MIC50,Clostridioides difficile,0.5 mg/L
same,MIC90,Clostridioides difficile,0.5 mg/L
same,MIC,Anaerococcus prevotii,0.06 mg/L
same,MIC50,Shigella dysenteriae,0.03 mg/L
same,MIC90,Shigella dysenteriae,0.06 mg/L
same,MIC50,Moraxella catarrhalis [3],0.03 mg/L
same,MIC90,Moraxella catarrhalis [3],0.06 mg/L
same,MIC50,Alloiococcus otitis,0.06 mg/L
same,MIC90,Alloiococcus otitis,0.06 mg/L
same,MIC50,[4],4 mg/L
same,MIC90,[4],16 mg/L
same,MIC50,Staphylococcus aureus,0.125 mg/L
same,MIC90,Staphylococcus aureus,0.125 mg/L
same,MIC50,Klebsiella oxytoca,0.03 mg/L
same,MIC90,Klebsiella oxytoca,1 mg/L
same,MIC,Staphylococcus warneri,0.125 mg/L
same,MIC50,Enterococcus faecium,8 mg/L
same,MIC90,Enterococcus faecium,64 mg/L
same,MIC50,Bacteroides fragilis,1 mg/L
same,MIC90,Bacteroides fragilis,8 mg/L
same,MIC50,Enterococcus faecalis [5],8 mg/L
same,MIC90,Enterococcus faecalis [5],16 mg/L
same,MIC50,Streptococcus sanguinis,0.5 mg/L
same,MIC90,Streptococcus sanguinis,0.5 mg/L
same,MIC,Fusobacterium nucleatum,0.015 mg/L
same,MIC50,Enterococcus faecalis [6],8 mg/L
same,MIC90,Enterococcus faecalis [6],16 mg/L
same,MIC50,Enterococcus gallinarum,0.5 mg/L
same,MIC90,Enterococcus gallinarum,1 mg/L
same,MIC50,[7],0.125 mg/L
same,MIC90,[7],4 mg/L
same,MIC,[8],0.015 mg/L
same,MIC50,Cutibacterium acnes,1 mg/L
same,MIC90,Cutibacterium acnes,8 mg/L
same,MIC50,Listeria monocytogenes,0.5 mg/L
same,MIC90,Listeria monocytogenes,1 mg/L
same,MIC50,Streptococcus agalactiae,0.25 mg/L
same,MIC90,Streptococcus agalactiae,0.25 mg/L
same,MIC50,Corynebacterium jeikeium,0.125 mg/L
same,MIC90,Corynebacterium jeikeium,0.5 mg/L
same,MIC50,[9],0.5 mg/L
same,MIC90,[9],1 mg/L
same,MIC50,Salmonella enteritidis,0.03 mg/L
same,MIC90,Salmonella enteritidis,0.06 mg/L
same,MIC50,Moraxella catarrhalis [10],0.06 mg/L
same,MIC90,Moraxella catarrhalis [10],0.06 mg/L
same,MIC50,Bacteroides ovatus,4 mg/L
same,MIC90,Bacteroides ovatus,16 mg/L
same,MIC50,Prevotella bivia,0.25 mg/L
same,MIC90,Prevotella bivia,0.5 mg/L
